Series [1] has as its target T1, Human immunodeficiency virus type 1 reverse transcriptase (Human immunodeficiency virus 1, UniProt Q72547). The series is described as follows: Inhibition of HIV1 reverse transcriptase RNase H activity.
In series [2] the target is Human immunodeficiency virus type 1 reverse transcriptase (Human immunodeficiency virus 1) (UniProt Q72547). The series is described as follows: Inhibition of HIV1 reverse transcriptase RNase H activity assessed as remaining activity at 100 uM. The gist of the method:
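In vitro HIV-1 RT-associated RNase H activity measured with compound at 100 µM, expressed as percentage of remaining enzyme activity.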

The test system of series [3] is Human immunodeficiency virus 1. The series can be described thus: Antiviral activity against HIV1 infected in MT4 cells assessed as inhibition of virus-induced cytopathic effect. The format is functional, organism-based. The following applies: Human immunodeficiency virus 1, MT4. For orientation: Protection from cytopathic effect is a common read-out in antiviral testing.

The nature of series [4]: Cytotoxicity against human MT4 cells. Format: cell-based.
Series [5] deals with T1, Human immunodeficiency virus type 1 reverse transcriptase. The series can be described thus: Inhibition of HIV1 reverse transcriptase associated RNA dependent polymerase activity. The gist of the method: (§1)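 Mg-dependent HIV-1 integrase and RT RNA-dependent DNA polymerase activities measured in vitro, with compounds tested at concentrations up to 250 µM.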
The target in series [6] is Human immunodeficiency virus type 1 integrase (Human immunodeficiency virus 1, UniProt Q7ZJM1). The series is described as follows: Inhibition of HIV1 integrase. The gist of the method: as §1
For series [7], the system named is Human immunodeficiency virus 1. The series is described as follows: Binding affinity to HIV1 Reverse transcriptase RNase H domain p15 assessed as intrinsic fluorescence quenching at 100 uM by fluorimetry. The gist of the method:
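Recombinant isolated HIV-1 RT RNase H domain (p15) excited at 290 nm to maximise the tryptophan signal. Ligand binding at the active site is read as quenching of intrinsic fluorescence. HTHI (2-hydroxy-1,2,3,4-tetrahydroisoquinoline-1,3-dione) serves as positive control.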

The target of series [8] is Human immunodeficiency virus type 1 reverse transcriptase (Human immunodeficiency virus 1) (UniProt Q72547). The series is described as follows: Selectivity ratio of IC50 for HIV1 reverse transcriptase associated RNA dependent polymerase activity to IC50 for reverse transcriptase Rnase H activity.
Series [9] relates to Human immunodeficiency virus 1. The series is described as follows: Selectivity ratio of IC50 for HIV1 integrase to IC50 for reverse transcriptase Rnase H activity.

The source made the active and inactive calls. The rule behind the calls is not given here.

Sequence of Human immunodeficiency virus type 1 integrase (Q7ZJM1 whole entry): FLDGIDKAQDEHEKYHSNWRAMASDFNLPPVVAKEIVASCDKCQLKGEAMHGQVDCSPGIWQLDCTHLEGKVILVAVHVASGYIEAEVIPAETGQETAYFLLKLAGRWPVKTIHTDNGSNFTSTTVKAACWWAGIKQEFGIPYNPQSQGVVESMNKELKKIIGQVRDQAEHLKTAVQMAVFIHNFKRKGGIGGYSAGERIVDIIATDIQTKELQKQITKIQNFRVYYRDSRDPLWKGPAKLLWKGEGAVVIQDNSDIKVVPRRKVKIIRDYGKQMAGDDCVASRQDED

In series [1], `CCOC(=O)c1c(O)c(=O)[nH]c2ccc(N)cc12` registered an IC50 above 100 µM. For the same compound, in series [2], the Activity amounted to 100%. Further, in [3], the EC50 is above 250 µM. Further, half-maximal cytotoxicity in series [4] (CC50) was put at 250 µM.
Compound `O=C(O)c1c(O)c(=O)[nH]c2c(F)cccc12` returned an IC50 in [1] above 100 µM. Further, in series [2], the Activity turned out to be 88%. The EC50 in [3] was above 250 µM. In [4], this compound returned a half-maximal cytotoxic concentration (CC50) above 250 µM.
With `COc1ccc(CNC(=O)c2c(O)c(=O)[nH]c3ccc(F)cc23)cc1`, the IC50 in series [1] is 19 µM; in series [5], above 250 µM; in series [6], above 250 µM. In addition, in series [3], the EC50 is above 29 µM. The same compound had a CC50 in series [4] of 29 µM.
The compound `O=C(O)c1c(O)c(=O)[nH]c2ccc(F)cc12` showed an IC50 in [1] above 100 µM. Besides, the Activity in series [2] came to 100%. Further, the EC50 in series [3] is above 250 µM. This compound also yielded a CC50 in series [4] of 250 µM.
As for `O=C(NCc1ccc(F)cc1)c1c(O)c(=O)[nH]c2ccc(F)cc12`, the results for the IC50 in series [1], in series [5] and in series [6] were 22 µM, above 250 µM and above 250 µM, respectively. For the same compound, the EC50 in [3] was above 24 µM. The compound also came in with a CC50 in [4] of 24 µM.
In the case of `O=c1[nH]c2ccccc2cc1O`, the Activity in series [2] was 97%. In addition, in [4], the midpoint of cytotoxicity, the CC50, lay at 115 µM.
On to `CCOC(=O)c1c(O)c(=O)[nH]c2ccc(Cl)cc12`, for which, in series [1], the IC50 is above 100 µM. The Activity in [2] stood at 100%. The EC50 in series [3] is above 117 µM. The CC50 in series [4] worked out at 117 µM.
In the case of `O=C(NCc1ccc(F)cc1)c1c(O)c(=O)[nH]c2c(F)cccc12`, in series [1], inhibition was half-maximal at 75 µM (IC50). Moreover, the EC50 in series [3] is above 6.8 µM. The compound also registered a cytotoxic concentration (CC50) in series [4] of 8 µM.
Regarding `CCOC(=O)c1c(O)c(=O)[nH]c2ccc(F)cc12`, the IC50 in series [1] is above 100 µM. Further, the Activity in series [2] came out at 100%. For the same compound, the EC50 in [3] was above 134 µM. For the same compound, in series [4], the midpoint of cytotoxicity, the CC50, lay at 134 µM.
On to `O=C(NCc1ccc(F)cc1)c1c(O)c(=O)[nH]c2ccccc12`, for which the IC50 in [1] was 19 µM; in series [5] it was above 250 µM; in [6], above 250 µM. In addition, in [3], the EC50 is above 29 µM. This compound also gave a CC50 in series [4] of 29 µM. Moreover, in series [7], the result was Active.
`COc1ccc(CNC(=O)c2c(O)c(=O)[nH]c3c(F)cccc23)cc1` showed an IC50 in series [1] of 74 µM. In addition, the concentration for a half-maximal effect (EC50) in series [3] was above 8 µM. In addition, the CC50 in series [4] is 8 µM.
The corresponding values for `O=C(O)c1c(O)c(O)nc2ccccc12` are 59 µM, above 250 µM and above 250 µM.
As to `CCOC(=O)c1c(O)c(=O)[nH]c2c(F)cccc12`, the IC50 in series [1] was above 100 µM. Besides, the Activity in series [2] is 100%. Moreover, in series [3], the EC50 was above 238 µM. Further, it took 238 µM to reach half-maximal cytotoxicity in series [4] (CC50).
`CCCCCCNC(=O)c1c(O)c(=O)[nH]c2c(F)cccc12` registered an IC50 in [1] of 49 µM. For the same compound, the EC50 in series [3] is above 22 µM. This compound registered a CC50 in series [4] of 22 µM.
Regarding `CCOC(=O)c1c(O)c(O)nc2ccccc12`, it took 16 µM to reach half-maximal inhibition in [1] (IC50). Moreover, in [3], the EC50 is above 210 µM. Besides, the midpoint of cytotoxicity in [4], the CC50, lay at 210 µM.
For `O=C(O)c1c(O)c(=O)[nH]c2ccc([N+](=O)[O-])cc12`, in [1], the half-inhibitory concentration (IC50) came to 97 µM. For the same compound, the EC50 in series [3] is above 250 µM. In addition, the CC50 in [4] is above 250 µM.
`CCOC(=O)c1c(O)c(=O)[nH]c2ccc([N+](=O)[O-])cc12` gave a half-maximal inhibitory concentration (IC50) in series [1] of 64 µM. Also, the EC50 in series [3] is above 118 µM. The cytotoxic concentration (CC50) in [4] came out at 118 µM.
For the compound `O=C(NCc1ccc(F)cc1)c1c(O)c(=O)[nH]c2ccc(Cl)cc12`, the results for the IC50 in [1], in [5] and in [6] were 18 µM, above 250 µM and above 250 µM, respectively. Further, in series [3], the EC50 is above 28 µM. The compound also registered a half-maximal cytotoxic concentration (CC50) in series [4] of 28 µM. Besides, the Ratio IC50 in series [8] and in series [9] was above 14 throughout.
With `O=C(O)c1c(O)c(=O)[nH]c2ccc(Cl)cc12`, in series [1], the IC50 is above 100 µM. Besides, the Activity in series [2] was 100%. In addition, the EC50 in [3] is above 250 µM. The CC50 in [4] is above 250 µM.

As a reminder, the IC50 is the concentration needed to halve the response being measured. The low end stands for higher potency, the high end for lower potency. For orientation: EC50 means the midpoint of the concentration-response curve. One may read the CC50 as the concentration that lowers cell viability or growth by half. Low values mean greater toxicity to the cells, high ones lower toxicity to the cells.

For the origin of these results see ChEMBL document CHEMBL2029301, “Development of a series of 3-hydroxyquinolin-2(1H)-ones as selective inhibitors of HIV-1 reverse transcriptase associated RNase H activity” (Bioorg Med Chem Lett, 2012).
